SMILES strings stand for the structures.

The subject of data set [1] is Canis familiaris. In words: Duration of action in Conscious Dog at a dose of 0.05 mg/kg po. The format is ADME, organism-based, Canis lupus familiaris. On the set-up: dose 0.05 mg/kg, route oral. The following applies: in vivo.
Data set [2] has as its system Canis familiaris. In words: Duration of action in Conscious Dog at a dose of […] po. The following applies: in vivo. The format is ADME, organism-based, Canis lupus familiaris. On the set-up: dose 0.025 mg/kg, route oral.
Data set [3] deals with Canis familiaris. Briefly: Duration of action in Conscious Dog at a dose of 0.1 mg/kg po. The format is ADME, organism-based, Canis lupus familiaris. The following applies: in vivo. More on the design: dose 0.1 mg/kg, route oral.
Data set [4] has as its system Canis familiaris. Briefly: Duration of action in Conscious Dog at a dose of 0.2 mg/kg po. More on the design: dose 0.2 mg/kg, route oral. The format is ADME, organism-based, Canis lupus familiaris. The settings on record: in vivo.
The test system of data set [5] is Canis familiaris. In words: Duration of action in Conscious dog at a dose of 0.2 mg/kg po. The settings on record: in vivo. On the set-up: dose 0.2 mg/kg, route oral. The format is ADME, organism-based, Canis lupus familiaris.
The subject of data set [6] is Canis familiaris. Briefly: Duration of action in Conscious Dog at a dose of 0.075 mg/kg po. The format is ADME, organism-based, Canis lupus familiaris. On the set-up: dose 0.075 mg/kg, route oral. The settings on record: in vivo.
Data set [7] relates to Canis familiaris. In words: Duration of action in Conscious Dog at a dose of […] po. The settings on record: in vivo. The format is ADME, organism-based, Canis lupus familiaris.
Data set [8] has as its system Canis familiaris. Briefly: Duration of action in Conscious Dog at a dose of 0.3 mg/kg po. The format is ADME, organism-based, Canis lupus familiaris. More on the design: dose 0.3 mg/kg, route oral. The following applies: in vivo.
For data set [9], the system named is Canis familiaris. Briefly: Duration of action in Conscious Dog at a dose of 0.5 mg/kg po. The format is ADME, organism-based, Canis lupus familiaris. On the set-up: dose 0.5 mg/kg, route oral. The following applies: in vivo.
Data set [10] deals with Canis familiaris. Briefly: Duration of action in Conscious Dog at a dose of 0.15 mg/kg po. The settings on record: in vivo. The format is ADME, organism-based, Canis lupus familiaris. More on the design: dose 0.15 mg/kg, route oral.
Data set [11] concerns Canis familiaris. In words: Duration of action in Conscious Dog at 0.1 mg/kg po. The format is ADME, organism-based, Canis lupus familiaris. The settings on record: in vivo. On the set-up: dose 0.1 mg/kg, route oral. In outline:
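Conscious dogs. Before dosing, each dog's minimum PAF concentration giving irreversible whole-blood aggregation was set (30–50 nM). Compound was given by gavage in minimal 0.01 M HCl. Blood drawn 2 h later was challenged ex vivo with 10× (or 30×) that PAF level. If uninhibited, a larger second dose was given and blood resampled 2 h later. If inhibited, sampling continued until predose aggregation returned.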

The target in data set [12] is Platelet-activating factor receptor (Oryctolagus cuniculus). Briefly: In vitro antagonist activity against platelet activating factor (PAF) receptor, using washed rabbit platelets.

Take `Cc1nc2cnccc2n1-c1ccc(C2=Nc3c(-c4cccnc4)nn(C)c3N(C)C(=O)C2)cc1`: the Duration of action in the data set on Canis familiaris [1] was over 10 h; in the data set on Canis familiaris [2] it was 9 h.

`Cc1cc(C)c2c(n1)N(C)C(=O)CC(c1ccc(-n3c(C)nc4cnccc43)cc1)=N2` registered a Duration of action with Canis familiaris [3] of 9 h.

Compound `CCN(CC)C(=O)c1cnc2c(c1)N=C(c1ccc(-n3c(C)nc4cnccc43)cc1)CC(=O)N2C` registered a Duration of action in the data set with Canis familiaris [3] of 4 h.

With `Cc1nn(C)c2c1N=C(c1ccc(-n3c(C)nc4cnccc43)cc1)CC(=O)N2C`, in the data set with Canis familiaris [4], the Duration of action came out at 4 h.

In the data set on Canis familiaris [3], `Cc1nc2cnccc2n1-c1ccc(C2=Nc3c(-c4ccccc4)nn(C)c3N(C)C(=O)C2)cc1` yielded a Duration of action of over 8 h.

The compound `Cc1nc2cnccc2n1-c1ccc(C2=Nc3cc(Cl)c(Cl)cc3-n3ccnc3C2)cc1` displayed a Duration of action in the data set with Canis familiaris [5] of 7 h.

Take `Cc1nc2cnccc2n1-c1ccc(C2=Nc3c(C4CCCCC4)nn(C)c3N(C)C(=O)C2)cc1`: the Duration of action in the data set with Canis familiaris [2] worked out at 0 h; in the data set with Canis familiaris [6], 8 h.

In the data set with Canis familiaris [7], `Cc1nc2cnccc2n1-c1ccc(C2=Nc3cc(C(=O)N4CCOCC4)cnc3N(C)C(=O)C2)cc1` registered a Duration of action of 2 h.

Take `CCOC(=O)C1=C(c2ccc(-n3c(C)nc4cnccc43)cc2)NC(C)=C(C(=O)Nc2ccccn2)C1c1ccccc1Cl` (centres undefined): the Duration of action in the data set on Canis familiaris [6] amounted to 8 h.

With `Cc1nn(C)c2c1N=C(c1ccc(-n3c(C)nc4cnccc43)cc1)CC(=O)N2`, the Duration of action in the data set with Canis familiaris [8] amounted to 0 h.

Take `Cc1cc(C)c2c(n1)NC(=O)CC(c1ccc(-n3c(C)nc4cnccc43)cc1)=N2`: the figures for the Duration of action with Canis familiaris [9] and in the data set with Canis familiaris [10] were under 8 h and 0 h, respectively.

`Cc1nc2cnccc2n1-c1ccc(C2=Nc3cc(Br)cnc3N(C)C(=O)C2)cc1` yielded a Duration of action in the data set with Canis familiaris [4] of 4 h.

As to `Cc1nn(C)c2c1NC(=O)CC(c1ccc(-n3c(C)nc4cnccc43)cc1)=N2`, the figures for the Duration of action with Canis familiaris [9] and with Canis familiaris [10] were over 8 h and 0 h, respectively.

In the data set on Canis familiaris [11], `Cc1nnc2n1-c1sc3c(c1C(c1ccccc1Cl)=NC2)CC(C(=O)N1CCOCC1)C3` (centres undefined) [BEPAFANT] returned a Duration of action of 7 h. The compound also came in with an IC50 in data set [12] of 73 nM.

Usually IC50 stands for the concentration that gives 50% inhibition. A higher IC50 goes with weaker potency.

Source of the values: ChEMBL document CHEMBL1128539, “Novel antagonists of platelet-activating factor. 2. Synthesis and structure-activity relationships of potent and long-acting heterofused [1,5]benzodiazepine and [1,4]diazepine derivatives of 2-methyl-1-phenylimidazo[4,5-c]pyridine” (J Med Chem, 1995).
